From the M2OR odorant receptor database
Changes are numbered by the printed parent chain.

Legend:
Settings in all cases: stereoisomer not certain
OR1B1 = system: T1, OR1B1
T1 sequence (whole entry): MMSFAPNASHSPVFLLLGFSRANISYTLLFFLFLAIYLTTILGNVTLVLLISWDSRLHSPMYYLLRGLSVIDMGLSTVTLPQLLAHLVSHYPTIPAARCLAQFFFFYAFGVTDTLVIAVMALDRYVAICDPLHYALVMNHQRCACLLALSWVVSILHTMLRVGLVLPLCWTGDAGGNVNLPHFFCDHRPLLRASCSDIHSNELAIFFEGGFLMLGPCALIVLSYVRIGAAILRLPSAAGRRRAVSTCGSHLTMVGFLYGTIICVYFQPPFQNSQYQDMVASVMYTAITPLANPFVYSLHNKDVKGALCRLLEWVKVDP
In short: (§1)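 Each entry records the cell line, G-protein, co-transfected protein and tags used. Methods varied with the source, often transient luciferase assays in mammalian cell lines. A receptor–molecule pair is called responsive (active) if the original authors judged its signal statistically different from baseline and non-responsive (inactive) otherwise.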

OR1C1 (Homo sapiens) = target: T2, OR1C1 (Homo sapiens) (UniProt Q15619)
T2 sequence (whole entry): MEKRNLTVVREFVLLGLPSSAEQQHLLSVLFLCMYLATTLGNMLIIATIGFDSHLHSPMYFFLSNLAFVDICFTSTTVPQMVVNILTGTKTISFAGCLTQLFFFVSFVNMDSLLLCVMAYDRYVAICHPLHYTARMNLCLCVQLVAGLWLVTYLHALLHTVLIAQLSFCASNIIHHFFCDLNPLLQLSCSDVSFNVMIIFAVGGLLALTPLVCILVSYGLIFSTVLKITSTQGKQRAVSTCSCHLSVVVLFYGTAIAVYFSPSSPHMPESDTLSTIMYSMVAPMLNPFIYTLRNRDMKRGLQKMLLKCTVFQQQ
In short: as §1

OR1D2 (Homo sapiens) = target: T3, OR1D2 (Homo sapiens) (UniProt P34982)
T3 sequence (whole entry): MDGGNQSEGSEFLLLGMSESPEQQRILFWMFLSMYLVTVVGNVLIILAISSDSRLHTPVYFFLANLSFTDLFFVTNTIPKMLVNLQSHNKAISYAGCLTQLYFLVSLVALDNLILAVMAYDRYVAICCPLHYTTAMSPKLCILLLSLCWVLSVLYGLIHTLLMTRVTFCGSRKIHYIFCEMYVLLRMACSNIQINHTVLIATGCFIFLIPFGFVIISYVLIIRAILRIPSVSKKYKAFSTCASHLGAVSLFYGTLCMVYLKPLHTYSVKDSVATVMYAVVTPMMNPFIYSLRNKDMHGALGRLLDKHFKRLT
In short: as §1

OR1D4 (Homo sapiens) = target: T4, OR1D4 (Homo sapiens) (UniProt P47884)
T4 sequence (whole entry): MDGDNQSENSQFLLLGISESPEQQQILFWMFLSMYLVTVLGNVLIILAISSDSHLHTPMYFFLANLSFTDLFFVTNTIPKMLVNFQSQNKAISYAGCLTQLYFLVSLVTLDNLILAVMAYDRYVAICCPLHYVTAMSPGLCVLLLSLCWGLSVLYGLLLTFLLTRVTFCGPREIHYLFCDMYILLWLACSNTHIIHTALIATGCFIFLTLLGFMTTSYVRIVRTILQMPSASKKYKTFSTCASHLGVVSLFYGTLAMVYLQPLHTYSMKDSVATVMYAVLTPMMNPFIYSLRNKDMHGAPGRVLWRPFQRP
In short: as §1

OR1D5 (Homo sapiens) = target: T5, OR1D5 (Homo sapiens) (UniProt P58170)
T5 sequence (whole entry): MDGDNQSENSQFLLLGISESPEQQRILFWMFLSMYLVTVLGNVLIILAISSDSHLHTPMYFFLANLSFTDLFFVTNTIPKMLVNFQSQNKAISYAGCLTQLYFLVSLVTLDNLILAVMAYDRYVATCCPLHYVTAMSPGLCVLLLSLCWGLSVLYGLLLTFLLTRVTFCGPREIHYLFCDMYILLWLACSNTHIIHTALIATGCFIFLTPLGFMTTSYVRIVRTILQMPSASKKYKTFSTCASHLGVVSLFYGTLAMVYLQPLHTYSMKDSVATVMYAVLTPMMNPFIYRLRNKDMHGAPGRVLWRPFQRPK
In short: as §1

OR1E1 (Homo sapiens) = target: T6, OR1E1 (Homo sapiens) (UniProt P30953)
T6 sequence (whole entry): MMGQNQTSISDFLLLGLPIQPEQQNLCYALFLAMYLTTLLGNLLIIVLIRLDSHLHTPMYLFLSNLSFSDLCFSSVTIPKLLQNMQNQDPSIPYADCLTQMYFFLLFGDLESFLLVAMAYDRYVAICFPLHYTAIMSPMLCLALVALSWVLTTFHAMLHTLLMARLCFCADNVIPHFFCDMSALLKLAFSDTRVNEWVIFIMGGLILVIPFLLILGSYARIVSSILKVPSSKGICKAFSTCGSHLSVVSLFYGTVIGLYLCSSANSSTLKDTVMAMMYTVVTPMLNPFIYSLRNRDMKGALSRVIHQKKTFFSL
In short: as §1

OR1E2 (Homo sapiens) = target: T7, OR1E2 (Homo sapiens) (UniProt P47887)
T7 sequence (whole entry): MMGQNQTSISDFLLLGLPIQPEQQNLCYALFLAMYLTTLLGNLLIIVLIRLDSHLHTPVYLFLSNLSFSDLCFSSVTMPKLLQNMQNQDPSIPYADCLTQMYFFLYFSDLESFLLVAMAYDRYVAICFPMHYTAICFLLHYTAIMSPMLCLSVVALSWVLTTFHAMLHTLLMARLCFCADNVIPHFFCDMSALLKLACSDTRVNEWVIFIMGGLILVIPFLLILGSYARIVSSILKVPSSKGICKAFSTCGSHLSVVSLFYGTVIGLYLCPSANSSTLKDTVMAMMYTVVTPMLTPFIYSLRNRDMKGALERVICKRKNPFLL
In short: as §1

OR1F1 (Homo sapiens) = target: T8, OR1F1 (Homo sapiens) (UniProt O43749)
T8 sequence (whole entry): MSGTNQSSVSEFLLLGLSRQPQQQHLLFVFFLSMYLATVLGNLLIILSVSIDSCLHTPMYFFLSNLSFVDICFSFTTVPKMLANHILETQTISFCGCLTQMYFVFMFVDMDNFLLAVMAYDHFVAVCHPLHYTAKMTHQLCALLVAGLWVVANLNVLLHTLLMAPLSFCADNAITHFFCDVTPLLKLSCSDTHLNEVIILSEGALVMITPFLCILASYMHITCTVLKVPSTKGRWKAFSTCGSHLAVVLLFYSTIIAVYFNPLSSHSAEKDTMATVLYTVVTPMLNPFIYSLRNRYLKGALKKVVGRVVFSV
In short: as §1

OR1E2 = system: T9, OR1E2
T9 sequence (whole entry): T7 sequence (whole entry) with C27R
In short: as §1

Measured: odorant receptor agonist call

CCC(S)C(C)CO (stereo not drawn)
not listed: OR1E2
inactive: all other assays above

Cc1cnc(C)c(C)n1
not listed: OR1D4 (Homo sapiens)
inactive: all other assays above

O=CCCCCc1ccccc1
inactive: OR1D2 (Homo sapiens)

CC(CO)CS (stereo not drawn)
not listed: OR1E2
inactive: all other assays above

CCCCCCC=CCCC=O
not listed: OR1D4 (Homo sapiens)
inactive: all other assays above
